Experimental data published in PubChem BioAssay AID465 (The Scripps Research Institute Molecular Screening Center, 2006).
Among all 62,000 compounds or so, about 130 (0.21%) were called active. The sample holds actives, similar compounds and a random draw of the others, so the mix is not that of the screen. Values without a mark were called inactive.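 The calls were made as follows: active = inhibition above the mean of all tested compounds plus 3 SD (cut at about 40% in these data); inactive = the rest.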

assay: inhibitors of PMA/ionomycin-induced NF-kB reporter, primary screen, antigen receptor NF-kB inhibitor project, cell-based, HEK-293 luciferase reporter, luminescence (AID 465); conditions: HEK-293 NF-kB luciferase reporter, at 3 µM, hits give high values;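 also: 0% = stimulated DMSO wells and 100% = 10 µM reference inhibitor 5653914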
Outline: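 Timing: 1 h pretreatment, 16 h stimulation, 37 °C; system: HEK-293 cells with stable firefly luciferase reporter driven by four HIV NF-kB elements; doses: 3 µM once, 0.30% DMSO; measured by: luciferase luminescence; control set: DMSO and 10 µM reference inhibitor; repeats: single test; reagent: PMA plus ionomycin mix as NF-kB-activating stimulus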

Structure (SMILES)	inhibition
O=C(CSC1=NCCS1)Nc1nc(-c2ccccc2)cs1	-2.2%
CCCCNc1nc2ccccc2nc1NS(=O)(=O)c1cccs1	3.3%
CCOC(=O)CSc1nnc(CNC(=O)c2cccs2)n1-c1cc(OC)ccc1OC	9.1%
O=C(Nc1cccc2c1CCCC2)C1CCN(C(=O)NC2CCCCC2)CC1	16.4%
Cc1cc(=O)n2c3c(cccc13)CCC2	7.5%
Cc1nc2c(-c3ccc(F)cc3)c(C)nn2c(C)c1CCC(=O)N1CCN(c2ccccn2)CC1	0.2%
CCN(CC)CCCN1C(=O)C(=O)/C(=C(/O)c2c(C)nc3ccccn23)C1c1ccc(C)o1 (stereo not drawn)	13.6%
Cc1ccc(NC(=O)CN2CCC3(O)CCCCC3C2c2ccc3c(c2)OCO3)c(C)c1 (stereo not drawn)	0.9%
Cn1c(NC(=O)c2ccc3c(c2)OCO3)cc(=O)n(C)c1=O	-1.2%
CNC(=O)c1nnn(-c2ccccc2)c1C(=O)NC	14%
Cc1cc(C)cc(OCc2nnc(SCC(=O)OC3CCCCC3)o2)c1	17.6%
CCN(CC)CCNC(=O)Cn1cnc2sc(C)c(S(=O)(=O)N3CCOCC3)c2c1=O	4.3%
Cc1cc(=O)oc(C)c1C(=O)NCc1ccc(F)cc1	4.5%
Cc1ccc(C(=O)Nc2nnc(-c3ccncc3)s2)o1	7.3%
Nc1ccc(-n2nncc2-c2ccco2)cc1	4%
CCOC(=O)N1CCN(C(=O)COc2ccc(Br)cc2)CC1	3.3%
CNC(=O)CSc1nnc(CCc2ccccc2)n1-c1ccccc1	11.6%
Cc1ccc(C)c(S(=O)(=O)N2CC(=O)Nc3ccccc32)c1	13.2%
Cc1cccc(NC(=O)C2CCCN2S(=O)(=O)c2ccc(F)cc2)c1C (stereo not drawn)	19.8%
CCCN1C2=C(C(=O)CCC2)C(c2ccc(O)c(Br)c2)C2=C1CCCC2=O	-2.4%
CNC(=O)CN1C(=O)c2ccccc2S1(=O)=O	16.9%

Structure (SMILES)	inhibition
COC(=O)Nc1ccc(S(=O)(=O)N(C)CC(F)(F)C(F)F)cc1	3.4%
Cc1ccc(-c2cc(C(F)(F)F)n3nc(C(=O)N4CCCC4)cc3n2)cc1	13.3%
CCCC(=O)Nc1nnc(CC(=O)OCC)s1	9.9%
O=C(NCc1ccco1)C1CCCN(S(=O)(=O)c2cccc3nonc23)C1 (stereo not drawn)	0.7%
CCC1=C/C(=C\c2ccc3c(c2)OCO3)C(=O)S1	21.2%
CCCCN(C)Cc1c(C)[nH]c2ccc(Cl)cc2c1=O	9.1%
CCCCC(=O)Nc1cc(C)c2c(=O)oc3ccccc3c2n1	2.7%
COc1ccc(CCn2c(=N)c(C(=O)NCc3ccco3)cc3c(=O)n4cccc(C)c4nc32)cc1	7.9%
CCOC(=O)c1cc(C)sc1NC(=O)C1CCC1	0.1%
Nc1ccc(SCCN2C(=O)c3ccccc3C2=O)cc1	6.7%
O=C(CCC(=O)N1CCN(S(=O)(=O)c2ccccc2)CC1)NC1CCCc2ccccc21 (stereo not drawn)	15.4%
COCCNC(=O)CN(C(=O)CCC(=O)Nc1cc(C)on1)c1ccc(C)cc1C	1.1%
O=C(OCC(=O)N1CCCC1)c1ccco1	9.6%
CCn1cc(C(=O)NC2CCCCCC2)c(=O)c2cc(S(=O)(=O)N3CCCCC3)ccc21	20.8%
O=C(CN1C(=O)c2ccccc2S1(=O)=O)N1CCc2ccccc21	59% (active)
Cc1noc(/C=C/N(C)C)c1S(=O)(=O)N1CCCC(C(=O)NCc2ccco2)C1 (stereo not drawn)	5%
Cc1ccc(OS(=O)Nc2cccc3nccnc23)cc1 (stereo not drawn)	8.8%
CCN(CC)C(=O)N1CCN(C(=O)c2ccc(C)cn2)CC1	4.3%
CCC(=O)Nc1ccccc1C(=O)N1CCN(Cc2ccccc2)CC1	9.5%
O=C(COC(=O)C12CC3CC(CC(C3)C1)C2)NCc1ccco1	3.7%
O=C1NC(c2ccncc2)Nc2sc3c(c21)CCCC3 (stereo not drawn)	8%

Structure (SMILES)	inhibition
Cc1ccn2cc(C(=O)NC3CCN(Cc4ccccc4)CC3)nc2c1	6.4%
CC1CCCN(Cc2nc3c(c(=O)n(C)c(=O)n3C)n2Cc2cccc3ccccc23)C1 (stereo not drawn)	30.3%
O=C(Nc1c(C(=O)N2CCCCC2)cnn1-c1ccccc1)c1ccco1	-3.8%
O=C(O)CCC(=O)Nc1ccc(N2CCOCC2)cc1	7.6%
c1n[nH]c(NCc2ccc3c(c2)OCO3)n1	0.1%
COc1cc(OC)cc(C(=O)Nc2ncc3c(n2)CC(C)(C)CC3=O)c1	18.8%
CC1=CC(C)(C)N(C(=O)CSc2nccn2C)c2cc(C)ccc21	0%
COc1ccc(N=Cc2c(O)[nH]c3ccccc23)cc1OC	-16.7%
COc1cccc(NS(=O)(=O)c2ccc3[nH]cc(C(=O)NCCCOC(C)C)c(=O)c3c2)c1	9%
O=C(O)CCCC(=O)Nc1ccccc1-n1ccnc1	-1.2%
O=C(Cc1nn[nH]n1)NCCC1=CCCCC1	4.2%
CCOC(=O)N1CCN(C(=O)c2nn(-c3ccc(C)cc3)c(=O)c3c2c2ccccc2n3C)CC1	20.4%
O=C1NC(c2cc3c(cc2Cl)OCO3)Oc2ccccc21 (stereo not drawn)	6.8%
CC(=O)Oc1ccc(C(=O)Nc2nccs2)cc1	11.8%
C=CCC(NCCCO)c1cccc(OC)c1OC (stereo not drawn)	7.1%
Cc1cc(C(=O)COC(=O)c2cccs2)c(C)n1-c1c(C)n(C)n(-c2ccccc2)c1=O	20%
CCn1nnc(NC(=O)c2c(OC)cccc2OC)n1	10.1%
CCOC(=O)N1CCN(C(=O)c2cc3c(ccc4ccccc43)oc2=O)CC1	12.5%
CC(C)(C)OC(=O)c1c(N)n(CCCN2CCCC2=O)c2nc3ccccc3nc12	11.9%
CC(Sc1nncn1C)C(=O)Nc1ccccc1-c1ccccc1 (stereo not drawn)	14.4%
CCOc1ccc(OCC)c(NC(=O)C2CCN(S(=O)(=O)c3c(C)noc3C)CC2)c1	15.5%
